Experimental data reported in ChEMBL document CHEMBL4138116, “New bicyclic brominated furanones as potent autoinducer-2 quorum-sensing inhibitors against bacterial biofilm formation” (Eur J Med Chem, 2017).
Calls of active or inactive are those of the source. The calls are words filed in the database; no cut-off is given here.

Tests used:
[1] = test system: Fusobacterium nucleatum; assay: Inhibition of Fusobacterium nucleatum ATCC 25586 AI-2 assessed as decrease in biofilm formation at 0.02 to 0.2 uM
[2] = test system: Fusobacterium nucleatum; assay: Inhibition of Fusobacterium nucleatum AI-2-mediated biofilm formation of Porphyromonas gingivalis ATCC 33277 assessed as biofilm biomass at 2 uM incubated for 48 hrs under anaerobic condition by confocal laser scanning microscopic method (reference value: 3.73 um'3/um'2)
[3] = Cytotoxicity against human gingival fibroblasts assessed as effect on cell viability at 2 uM incubated for 24 hrs by CCK8 assay
Outline: (§1)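 Cells in 96-well plates were exposed to compound for 24 h, with viability read by CCK-8 against a non-treated control. THP-1 (RPMI 1640, 10% FBS) was seeded at 1 × 10^5 cells/well and treated directly. HGFs (DMEM, 10% FBS) at 2 × 10^4 and HOK-16B (keratinocyte basal medium) at 5 × 10^4 cells/well were treated after reaching 85% confluence. Runs were done three times in triplicate.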

[4] = Effect on host cell immune response in human gingival fibroblasts assessed as upregulation of IL-6 mRNA expression at 2 uM after 24 hrs by RT-PCR method; assay type: ADME
Outline: (§2)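 THP-1 cells (1 × 10^6 cells/well) or HGFs (2 × 10^5 cells/well) in 6-well plates were incubated 24 h at 37 °C with or without compound, with LPS as comparator. Total RNA (1 µg) was reverse-transcribed, and IL-6 and IL-8 mRNA were quantified by SYBR Green real-time PCR (40 cycles of 95 °C for 15 s and 60 °C for 1 min). Runs were done three times in triplicate.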

[5] = test system: Fusobacterium nucleatum; assay: Inhibition of Fusobacterium nucleatum AI-2-mediated biofilm formation of Tannerella forsythia ATCC 43037 assessed as biofilm formation at 2 uM incubated for 48 hrs under anaerobic condition by crystal violet staining-based assay (reference value: 100%); design: scale not given: the % may be the effect or the level left
Outline: (§3)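 Crystal-violet biofilm assay on glass slips in 24-well plates with 10% (v/v) F. nucleatum AI-2 and compound at 0.002–2 mM. Inocula were F. nucleatum 2 × 10^7, P. gingivalis 2 × 10^8 and T. forsythia 2 × 10^8 bacteria/mL, held 48 h anaerobically (10% H2, 10% CO2, 80% N2). Slips were washed three times with PBS, stained with 1% crystal violet for 10 min, destained with acetone–alcohol (20:80) and read at A595.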

[6] = test system: THP-1; assay: Cytotoxicity against human THP1 cells assessed as effect on cell viability at 2 uM incubated for 24 hrs by CCK8 assay; assay type: cell-based; details: thp-1, 24 h; outline: as §1
[7] = test system: Fusobacterium nucleatum; assay: Inhibition of Fusobacterium nucleatum AI-2-mediated biofilm formation of Fusobacterium nucleatum ATCC 25586 assessed as biofilm biomass at 2 uM incubated for 48 hrs under anaerobic condition by confocal laser scanning microscopic method (reference value: 2.99 um'3/um'2)
[8] = test system: THP-1; assay: Effect on host cell immune response in human THP1 cells assessed as upregulation of IL-6 mRNA expression at 2 uM after 24 hrs by RT-PCR method; assay type: ADME, cell-based; details: thp-1, 24 h; outline: as §2
[9] = test system: Tannerella forsythia; assay: Inhibition of Tannerella forsythia ATCC 43037 planktonic growth at […] incubated for 48 hrs under anaerobic condition by spectrophotometric method; assay type: organism-based
Outline: (§4)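 F. nucleatum, P. gingivalis or T. forsythia were grown planktonically for 48 h at 37 °C under anaerobic conditions with compound at 2 mM. Growth was monitored by absorbance at 600 nm.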

[10] = test system: Fusobacterium nucleatum; assay: Inhibition of Fusobacterium nucleatum AI-2-mediated biofilm formation of Fusobacterium nucleatum ATCC 25586 assessed as biofilm average depth at 2 uM incubated for 48 hrs under anaerobic condition by confocal laser scanning microscopic method (reference value: 5.37 um)
[11] = test system: Fusobacterium nucleatum; assay: Inhibition of Fusobacterium nucleatum AI-2-mediated biofilm formation of Fusobacterium nucleatum ATCC 25586 assessed as biofilm formation at 2 uM incubated for 48 hrs under anaerobic condition by crystal violet staining-based assay (reference value: 100%); design: scale not given: the % may be the effect or the level left; outline: as §3
[12] = test system: Fusobacterium nucleatum; assay: Inhibition of Fusobacterium nucleatum AI-2-mediated biofilm formation of Tannerella forsythia ATCC 43037 assessed as biofilm average depth at 2 uM incubated for 48 hrs under anaerobic condition by confocal laser scanning microscopic method (reference value: 5.29 um)
[13] = test system: Vibrio harveyi; assay: Effect on Vibrio harveyi BB170 planktonic growth at 2 incubated for 9 hrs under aerobic condition by spectrophotometric method; design: concentration or dose not given beside the values; details: in vitro
[14] = test system: Fusobacterium nucleatum; assay: Inhibition of Fusobacterium nucleatum AI-2-mediated biofilm formation of Porphyromonas gingivalis ATCC 33277 assessed as biofilm formation at 2 uM incubated for 48 hrs under anaerobic condition by crystal violet staining-based assay (reference value: 100%); design: scale not given: the % may be the effect or the level left; outline: as §3
[15] = Effect on host cell immune response in human gingival fibroblasts assessed as upregulation of IL-8 mRNA expression at 2 uM after 24 hrs by RT-PCR method; assay type: ADME; outline: as §2
[16] = test system: Fusobacterium nucleatum; assay: Inhibition of Fusobacterium nucleatum ATCC 25586 planktonic growth at […] incubated for 48 hrs under anaerobic condition by spectrophotometric method; assay type: organism-based; outline: as §4
[17] = test system: Porphyromonas gingivalis; assay: Inhibition of Porphyromonas gingivalis ATCC 33277 planktonic growth at […] incubated for 48 hrs under anaerobic condition by spectrophotometric method; assay type: organism-based; outline: as §4
[18] = test system: Fusobacterium nucleatum; assay: Inhibition of Fusobacterium nucleatum AI-2-mediated biofilm formation of Tannerella forsythia ATCC 43037 assessed as biofilm biomass at 2 uM incubated for 48 hrs under anaerobic condition by confocal laser scanning microscopic method (reference value: 4.05 um'3/um'2)
[19] = test system: Fusobacterium nucleatum; assay: Inhibition of Fusobacterium nucleatum AI-2-mediated biofilm formation of Porphyromonas gingivalis ATCC 33277 assessed as biofilm average depth at 2 uM incubated for 48 hrs under anaerobic condition by confocal laser scanning microscopic method (reference value: 4.87 um)
[20] = test system: THP-1; assay: Effect on host cell immune response in human THP1 cells assessed as upregulation of IL-8 mRNA expression at 2 uM after 24 hrs by RT-PCR method; assay type: ADME, cell-based; details: thp-1, 24 h; outline: as §2
[21] = Cytotoxicity against human HOK16B assessed as effect on cell viability at 2 uM incubated for 24 hrs by CCK8 assay; outline: as §1
[22] = test system: Fusobacterium nucleatum; assay: Inhibition of Fusobacterium nucleatum ATCC 25586 AI-2 assessed as decrease in biofilm formation at 0.2 to 2 uM

With `CCCOc1cccc2c1C(=O)OC2=C(Br)Br` the inhibition [1] was “inactive”.
In the case of `O=C1OC(=C(Br)Br)C2=C1CCC2`, the inhibition [1] is reported as “inactive”.
For `O=C1OC(=C(Br)Br)C2CCCCC12` (stereo unspecified), the inhibition [1] was “inactive”.
For `Cc1ccc2c(c1)C(=C(Br)Br)OC2=O`, the Activity [2] was 0.29 um3/um2, the Activity [3] was “Non-Toxic” and the Activity [4] was “Non-Toxic”. For the same compound, the Activity [5] was 33.5%, the Activity [6] was “Non-Toxic” and the Activity [7] was 0.38 um3/um2. For the same compound, the Activity [8] was “Non-Toxic”, the “growth inhibition (GI)” value [9] was “Non-Toxic” and the Activity [10] was 1.87 µm. For the same compound, the Activity [11] was 32.1%, the Activity [12] was 1.94 µm and the Activity [13] was “Non-Toxic”. For the same compound, the Activity [14] was 34.7%, the Activity [15] was “Non-Toxic” and the “growth inhibition (GI)” value [16] was “Non-Toxic”. For the same compound, the “growth inhibition (GI)” value [17] was “Non-Toxic”, the Activity [18] was 0.59 um3/um2 and the Activity [19] was 2.05 µm. For the same compound, the Activity [20] was “Non-Toxic”, the Activity [21] was “Non-Toxic” and the inhibition [1] was “Active”.
For `CCCCOc1ccc2c(c1)C(=C(Br)Br)OC2=O`, the inhibition [1] was “inactive”.
With `Cc1cccc2c1C(=O)OC2=C(Br)Br` the Activity [2] was 0.27 um3/um2, the Activity [3] was “Non-Toxic” and the Activity [4] was “Non-Toxic”. For the same compound, the Activity [5] was 53.5%, the Activity [6] was “Non-Toxic” and the Activity [7] was 0.32 um3/um2. The Activity [8] was “Non-Toxic”, the “growth inhibition (GI)” value [9] was “Non-Toxic” and the Activity [10] was 1.72 µm. For the same compound, the Activity [11] was 33.2%, the Activity [12] was 2.41 µm and the Activity [13] was “Non-Toxic”. For the same compound, the Activity [14] was 29.3%, the Activity [15] was “Non-Toxic” and the “growth inhibition (GI)” value [16] was “Non-Toxic”. The “growth inhibition (GI)” value [17] was “Non-Toxic”, the Activity [18] was 0.88 um3/um2 and the Activity [19] was 1.97 µm. For the same compound, the Activity [20] was “Non-Toxic”, the Activity [21] was “Non-Toxic” and the inhibition [1] was “Active”.
For `CCCCCOc1cccc2c1C(=O)OC2=C(Br)Br`, the inhibition [1] was “inactive”.
In the case of `CCCOc1ccc2c(c1)C(=C(Br)Br)OC2=O`, the inhibition [1] is reported as “inactive”.
`O=C1C=C(Br)/C(=C/Br)O1` showed an Activity [2] of 0.3 um3/um2, an Activity [5] of 47.4% and an Activity [7] of 0.42 um3/um2. For the same compound, the Activity [8] was “Toxic”, the Activity [10] was 2.02 µm and the Activity [11] was 55.6%. For the same compound, the Activity [12] was 2.18 µm, the Activity [13] was “Toxic” and the Activity [14] was 39.2%. The Activity [15] was “Toxic”, the Activity [18] was 0.77 um3/um2 and the Activity [19] was 2.05 µm. The Activity [20] was “Toxic” and the inhibition [1] was “Active”.
With `CCCCOc1cccc2c1C(=O)OC2=C(Br)Br` the inhibition [1] was “inactive”.
With `CCOc1ccc2c(c1)C(=C(Br)Br)OC2=O` the inhibition [1] was “inactive”.
With `O=C1OC(=C(Br)Br)C2=C1CCCC2` the inhibition [1] was “inactive”.
For `CCOc1cccc2c1C(=O)OC2=C(Br)Br`, the inhibition [1] was “inactive”.
For `O=C1OC(=C(Br)Br)c2ccccc21`, the inhibition [22] was “Active” and the inhibition [1] was “inactive”.
In the case of `CCCCCOc1ccc2c(c1)C(=C(Br)Br)OC2=O`, the inhibition [1] is reported as “inactive”.
For `O=C1OC(=C(Br)Br)C2CCCC12` (stereo unspecified), the Activity [2] was 0.31 um3/um2, the Activity [3] was “Non-Toxic” and the Activity [4] was “Non-Toxic”. The Activity [5] was 57.8%, the Activity [6] was “Non-Toxic” and the Activity [7] was 0.39 um3/um2. The Activity [8] was “Non-Toxic”, the “growth inhibition (GI)” value [9] was “Non-Toxic” and the Activity [10] was 1.82 µm. The Activity [11] was 38.8%, the Activity [12] was 2.27 µm and the Activity [13] was “Non-Toxic”. For the same compound, the Activity [14] was 48.4%, the Activity [15] was “Non-Toxic” and the “growth inhibition (GI)” value [16] was “Non-Toxic”. The “growth inhibition (GI)” value [17] was “Non-Toxic”, the Activity [18] was 0.93 um3/um2 and the Activity [19] was 2.05 µm. The inhibition [22] was “Active”, the Activity [20] was “Non-Toxic” and the Activity [21] was “Non-Toxic”. For the same compound, the inhibition [1] was “Active”.
